Values after ≈ are worked out from the molar mass of the structure shown. Residues, ends and D or L forms follow the SMILES beside them. *: point of attachment. βNA = c1ccc2cc(N*)ccc2c1
What was measured:
Assay type in all cases: functional
[1] = system: Escherichia coli; assay: Antimicrobial activity against Escherichia coli AG100 after 18 hrs by rapid INT colorimetric assay; conditions: AG100, 18 h
Method in brief: (§1)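 Strains precultured overnight on Mueller-Hinton agar. Samples dissolved in DMSO-MHB, serially diluted twofold in MHB, inoculum 1.5 × 10^6 CFU/ml in MHB added; 37°C, 18 h; final DMSO <2.5%. 0.2 mg/ml INT then added, 30 min at 37°C. MIC = lowest concentration preventing yellow-to-pink reduction, i.e. complete growth inhibition.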

[2] = system: Enterobacter cloacae; assay: Antimicrobial activity against Enterobacter cloacae Ec1194 after 18 hrs by rapid INT colorimetric assay; conditions: Ec1194, 18 h
Method in brief: (§2)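 Strains precultured overnight on Mueller-Hinton agar. Sample dissolved in DMSO-MHB, twofold serial dilutions in MHB, inoculum 1.5 × 10^6 CFU/ml; final DMSO below 2.5%. Incubated 37°C 18 h, then 0.2 mg/ml INT added, 30 min at 37°C. MIC = lowest concentration preventing yellow-to-pink change (complete growth inhibition). DMSO-only wells as negative control.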

[3] = system: Klebsiella pneumoniae; assay: Antimicrobial activity against Klebsiella pneumoniae KP63 after 18 hrs by rapid INT colorimetric assay; conditions: KP63, 18 h; method in brief: as §2
[4] = system: Pseudomonas aeruginosa; assay: Antimicrobial activity against Pseudomonas aeruginosa PAO1 after 18 hrs by rapid INT colorimetric assay in presence of efflux pump inhibitor phenylalanine arginine; conditions: PAO1, 18 h
[5] = system: Escherichia coli; assay: Antimicrobial activity against Escherichia coli ATCC 10536 after 18 hrs by rapid INT colorimetric assay; conditions: ATCC 10536, 18 h; method in brief: as §2
[6] = system: Klebsiella pneumoniae; assay: Antimicrobial activity against Klebsiella pneumoniae KP55 after 18 hrs by rapid INT colorimetric assay; conditions: KP55, 18 h; method in brief: as §2
[7] = system: Klebsiella aerogenes; assay: Antimicrobial activity against Enterobacter aerogenes EA298 after 18 hrs by rapid INT colorimetric assay; conditions: EA298, 18 h; method in brief: as §1
[8] = system: Klebsiella pneumoniae; assay: Antimicrobial activity against Klebsiella pneumoniae ATCC 11296 after 18 hrs by rapid INT colorimetric assay; conditions: ATCC 11296, 18 h; method in brief: as §1
[9] = system: Pseudomonas aeruginosa; assay: Antimicrobial activity against Pseudomonas aeruginosa PA124 after 18 hrs by rapid INT colorimetric assay; conditions: PA124, 18 h; method in brief: as §1
[10] = system: Escherichia coli; assay: Antimicrobial activity against Escherichia coli ATCC 8739 after 18 hrs by rapid INT colorimetric assay; conditions: ATCC 8739, 18 h; method in brief: as §1
[11] = system: Escherichia coli; assay: Antimicrobial activity against Escherichia coli AG100A after 18 hrs by rapid INT colorimetric assay in presence of efflux pump inhibitor phenylalanine arginine
[12] = system: Escherichia coli; assay: Antimicrobial activity against Escherichia coli AG100A after 18 hrs by rapid INT colorimetric assay; method in brief: as §1
[13] = system: Enterobacter cloacae; assay: Antimicrobial activity against Enterobacter cloacae Ec07769 after 18 hrs by rapid INT colorimetric assay in presence of efflux pump inhibitor phenylalanine arginine; conditions: Ec07769, 18 h
[14] = system: Enterobacter cloacae; assay: Antimicrobial activity against Enterobacter cloacae Ec07769 after 18 hrs by rapid INT colorimetric assay; conditions: Ec07769, 18 h; method in brief: as §2
[15] = system: Escherichia coli; assay: Antimicrobial activity against Escherichia coli ATCC 8739 after 18 hrs by rapid INT colorimetric assay in presence of efflux pump inhibitor phenylalanine arginine; conditions: ATCC 8739, 18 h
Method in brief: (§3)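 Broth microdilution MIC in Mueller-Hinton broth with PAßN at a final 20 μg/ml throughout. Twofold dilutions of sample from DMSO-MHB stock; inoculum 1.5 × 10^6 CFU/ml; 18 h at 37°C, final DMSO <2.5%. Growth read by INT (0.2 mg/ml, 30 min, 37°C). MIC taken as lowest concentration with no pink colour.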

[16] = system: Klebsiella pneumoniae; assay: Antimicrobial activity against Klebsiella pneumoniae ATCC 11296 after 18 hrs by rapid INT colorimetric assay in presence of efflux pump inhibitor phenylalanine arginine; conditions: ATCC 11296, 18 h
[17] = system: Klebsiella aerogenes; assay: Antimicrobial activity against Enterobacter aerogenes EA3 after 18 hrs by rapid INT colorimetric assay in presence of efflux pump inhibitor phenylalanine arginine; conditions: EA3, 18 h
[18] = system: Escherichia coli; assay: Antimicrobial activity against tetracycline-resistant Escherichia coli AG102 after 18 hrs by rapid INT colorimetric assay in presence of efflux pump inhibitor phenylalanine arginine; conditions: AG102, 18 h; method in brief: as §3
[19] = system: Klebsiella aerogenes; assay: Antimicrobial activity against Enterobacter aerogenes ATCC 13048 after 18 hrs by rapid INT colorimetric assay; conditions: ATCC 13048, 18 h; method in brief: as §2
[20] = system: Klebsiella aerogenes; assay: Antimicrobial activity against Enterobacter aerogenes ATCC 13048 after 18 hrs by rapid INT colorimetric assay in presence of efflux pump inhibitor phenylalanine arginine; conditions: ATCC 13048, 18 h
[21] = system: Pseudomonas aeruginosa; assay: Antimicrobial activity against Pseudomonas aeruginosa PAO1 after 18 hrs by rapid INT colorimetric assay; conditions: PAO1, 18 h; method in brief: as §1
[22] = system: Escherichia coli; assay: Antimicrobial activity against Escherichia coli AG100 after 18 hrs by rapid INT colorimetric assay in presence of efflux pump inhibitor phenylalanine arginine; conditions: AG100, 18 h
[23] = system: Klebsiella aerogenes; assay: Antimicrobial activity against Enterobacter aerogenes EA294 after 18 hrs by rapid INT colorimetric assay; conditions: EA294, 18 h; method in brief: as §1
[24] = system: Klebsiella pneumoniae; assay: Antimicrobial activity against Klebsiella pneumoniae KP55 after 18 hrs by rapid INT colorimetric assay in presence of efflux pump inhibitor phenylalanine arginine; conditions: KP55, 18 h
[25] = system: Klebsiella aerogenes; assay: Antimicrobial activity against Enterobacter aerogenes EA5 after 18 hrs by rapid INT colorimetric assay; conditions: EA5, 18 h; method in brief: as §2
[26] = system: Klebsiella aerogenes; assay: Antimicrobial activity against Enterobacter aerogenes EA298 after 18 hrs by rapid INT colorimetric assay in presence of efflux pump inhibitor phenylalanine arginine; conditions: EA298, 18 h
[27] = system: Klebsiella aerogenes; assay: Antimicrobial activity against Enterobacter aerogenes EA3 after 18 hrs by rapid INT colorimetric assay; conditions: EA3, 18 h; method in brief: as §2
[28] = system: Klebsiella aerogenes; assay: Antimicrobial activity against Enterobacter aerogenes EA-CM64 after 18 hrs by rapid INT colorimetric assay; conditions: EA-CM64, 18 h; method in brief: as §1
[29] = system: Escherichia coli; assay: Antimicrobial activity against tetracycline-resistant Escherichia coli AG100A after 18 hrs by rapid INT colorimetric assay; method in brief: as §1
[30] = system: Pseudomonas aeruginosa; assay: Antimicrobial activity against Pseudomonas aeruginosa PA124 after 18 hrs by rapid INT colorimetric assay in presence of efflux pump inhibitor phenylalanine arginine; conditions: PA124, 18 h
[31] = system: Escherichia coli; assay: Antimicrobial activity against tetracycline-resistant Escherichia coli AG102 after 18 hrs by rapid INT colorimetric assay; conditions: AG102, 18 h; method in brief: as §1
[32] = system: Klebsiella pneumoniae; assay: Antimicrobial activity against Klebsiella pneumoniae KP63 after 18 hrs by rapid INT colorimetric assay in presence of efflux pump inhibitor phenylalanine arginine; conditions: KP63, 18 h
[33] = system: Klebsiella aerogenes; assay: Antimicrobial activity against Enterobacter aerogenes EA289 after 18 hrs by rapid INT colorimetric assay in presence of efflux pump inhibitor phenylalanine arginine; conditions: EA289, 18 h
[34] = system: Klebsiella aerogenes; assay: Antimicrobial activity against Enterobacter aerogenes EA5 after 18 hrs by rapid INT colorimetric assay in presence of efflux pump inhibitor phenylalanine arginine; conditions: EA5, 18 h
[35] = system: Enterobacter cloacae; assay: Antimicrobial activity against Enterobacter cloacae Ec1194 after 18 hrs by rapid INT colorimetric assay in presence of efflux pump inhibitor phenylalanine arginine; conditions: Ec1194, 18 h; method in brief: as §3
[36] = system: Klebsiella aerogenes; assay: Antimicrobial activity against Enterobacter aerogenes EA-CM64 after 18 hrs by rapid INT colorimetric assay in presence of efflux pump inhibitor phenylalanine arginine; conditions: EA-CM64, 18 h
[37] = system: Escherichia coli; assay: Antimicrobial activity against Escherichia coli ATCC 10536 after 18 hrs by rapid INT colorimetric assay in presence of efflux pump inhibitor phenylalanine arginine beta-naphthylamide; conditions: ATCC 10536, 18 h; method in brief: as §3
[38] = system: Klebsiella aerogenes; assay: Antimicrobial activity against Enterobacter aerogenes EA294 after 18 hrs by rapid INT colorimetric assay in presence of efflux pump inhibitor phenylalanine arginine; conditions: EA294, 18 h
[39] = system: Escherichia coli; assay: Antimicrobial activity against tetracycline-resistant Escherichia coli AG100A after 18 hrs by rapid INT colorimetric assay in presence of efflux pump inhibitor phenylalanine arginine; method in brief: as §3
[40] = system: Klebsiella aerogenes; assay: Antimicrobial activity against Enterobacter aerogenes EA289 after 18 hrs by rapid INT colorimetric assay; conditions: EA289, 18 h; method in brief: as §2
[41] = system: Klebsiella aerogenes; assay: Antimicrobial activity against Enterobacter aerogenes EA27 after 18 hrs by rapid INT colorimetric assay in presence of efflux pump inhibitor phenylalanine arginine; conditions: EA27, 18 h
[42] = system: Klebsiella aerogenes; assay: Antimicrobial activity against Enterobacter aerogenes EA27 after 18 hrs by rapid INT colorimetric assay; conditions: EA27, 18 h; method in brief: as §2

CC(C)=CCc1c(O)ccc(C(=O)/C=C/c2ccc(O)cc2)c1O [ISOBAVACHALCONE] gave an MIC [1] of 64 µg/mL (≈ 197 µM), an MIC [2] of 64 µg/mL (≈ 197 µM) and an MIC [3] of 16 µg/mL (≈ 49.3 µM). The MIC [4] was 16 µg/mL, the MIC [5] was 128 µg/mL (≈ 395 µM) and the MIC [6] was 32 µg/mL (≈ 98.7 µM). For the same compound, the MIC [7] was 8 µg/mL (≈ 24.7 µM), the MIC [8] was 32 µg/mL (≈ 98.7 µM) and the MIC [9] was 64 µg/mL (≈ 197 µM). The MIC [10] was 256 µg/mL (≈ 789 µM), the MIC [11] was 0.25 µg/mL and the MIC [12] was 16 µg/mL (≈ 49.3 µM). For the same compound, the MIC [13] was 8 µg/mL, the MIC [14] was 128 µg/mL (≈ 395 µM) and the MIC [15] was 8 µg/mL. It also gave an MIC [16] of 4 µg/mL, an MIC [17] of 32 µg/mL and an MIC [18] of 8 µg/mL. It also gave an MIC [19] of 256 µg/mL (≈ 789 µM), an MIC [20] of 16 µg/mL and an MIC [21] of 64 µg/mL (≈ 197 µM). For the same compound, the MIC [22] was 0.5 µg/mL, the MIC [23] was 32 µg/mL (≈ 98.7 µM) and the MIC [24] was 4 µg/mL. It also gave an MIC [25] of 64 µg/mL (≈ 197 µM), an MIC [26] of 0.5 µg/mL and an MIC [27] of 128 µg/mL (≈ 395 µM). The MIC [28] was greater than 256 µg/mL, the MIC [29] was 64 µg/mL (≈ 197 µM) and the MIC [30] was 4 µg/mL. It also gave an MIC [31] of 64 µg/mL (≈ 197 µM), an MIC [32] of 0.5 µg/mL and an MIC [33] of 16 µg/mL. For the same compound, the MIC [34] was 16 µg/mL, the MIC [35] was 1 µg/mL and the MIC [36] was 256 µg/mL. The MIC [37] was 2 µg/mL, the MIC [38] was 0.5 µg/mL and the MIC [39] was 8 µg/mL. For the same compound, the MIC [40] was 256 µg/mL (≈ 789 µM), the MIC [41] was 8 µg/mL and the MIC [42] was 256 µg/mL (≈ 789 µM).
N=C(N)NCCC[C@H](NC(=O)[C@@H](N)Cc1ccccc1)C(=O)Nc1ccc2ccccc2c1 [PABETAN] (H-Phe-Arg-βNA) gave an MIC [1] greater than 256 µg/mL, an MIC [2] greater than 256 µg/mL and an MIC [3] greater than 256 µg/mL. For the same compound, the MIC [5] was greater than 256 µg/mL, the MIC [6] was greater than 256 µg/mL and the MIC [7] was greater than 256 µg/mL. For the same compound, the MIC [8] was 256 µg/mL (≈ 573 µM), the MIC [9] was greater than 256 µg/mL and the MIC [10] was greater than 256 µg/mL. It also gave an MIC [12] of 64 µg/mL (≈ 143 µM), an MIC [14] greater than 256 µg/mL and an MIC [19] greater than 256 µg/mL. For the same compound, the MIC [21] was greater than 256 µg/mL, the MIC [23] was greater than 256 µg/mL and the MIC [25] was greater than 256 µg/mL. It also gave an MIC [27] greater than 256 µg/mL, an MIC [28] greater than 256 µg/mL and an MIC [29] greater than 256 µg/mL. It also gave an MIC [31] greater than 256 µg/mL, an MIC [40] greater than 256 µg/mL and an MIC [42] greater than 256 µg/mL.

From ChEMBL document CHEMBL1255429, “Efflux pumps are involved in the defense of Gram-negative bacteria against the natural products isobavachalcone and diospyrone” (2010)
